# Assay results published in ChEMBL document CHEMBL1138380, “4-Aminopyrimidines as novel HIV-1 inhibitors” (Bioorg Med Chem Lett, 2007).
# How the values were obtained:
# [1] = Cytotoxicity against HEK293T cells after 48 hrs; type: cell-based, HEK-293T; details: human
# Procedure, shortened: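 293T cells seeded at 700 cells/well in 1536-well format and cultured 24 h at 37 °C under 5% CO2. Compounds serially diluted in DMSO were added. After culture, viability was read by Alamar Blue diluted 1:1 in DMEM, incubated 4 h at room temperature, with fluorescence intensity measured.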
# [2] = test system: Human immunodeficiency virus; experiment: Antiviral activity against HIV in HEK293T cells after 48 hrs; type: functional, organism-based; details: Human immunodeficiency virus 1, HEK-293T
# Procedure, shortened: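 HEK 293T cells grown in DMEM with 10% FBS and Pen/Strep/glutamine, seeded at 700 cells/well in 1536-well format, then cultured 24 h at 37 °C under 5% CO2. Compounds serially diluted in DMSO were added and incubated 1 h at 37 °C. Cells were then infected with HIV reporter virus at MOI ~1.0 and cultured 48 h at 37 °C. Read-out was luciferase activity.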
Compound,EC50 [2],CC50 at 48 h [1]
CCc1ncnc(NC(C)c2ccc(C(C)(C)C)cc2)c1Cl (stereo not drawn),16 nM,> 10000 nM
CCc1ncnc(NC(C)c2ccc(OC(=O)NCCOCCNC(C)=O)cc2)c1Cl (stereo not drawn),5 nM,> 10000 nM
CCc1ncnc(NC(C)c2ccc3c(c2)N(C(C)=O)CCO3)c1Cl (stereo not drawn),35 nM,> 10000 nM
CCc1ncnc(NC(C)c2ccc(OC(=O)NCCCNC(C)=O)cc2)c1Cl (stereo not drawn),190 nM,> 10000 nM
Cc1ccnc2c1NC(=O)c1cccnc1N2C1CC1 [NEVIRAPINE],50 nM,> 10000 nM
CCc1ncnc(N(C)C(C)c2ccc(OC(=O)N(C)CCOCCN(C)C(C)=O)cc2)c1Cl (stereo not drawn),> 10000 nM,> 10000 nM
CCc1ncnc(NC(C)c2ccc(OC(=O)NCCCOCCCNC(C)=O)cc2)c1Cl (stereo not drawn),5 nM,> 10000 nM
CCc1ncnc(NC(C)c2ccc(OC(=O)N(C)C)cc2)c1Cl (stereo not drawn),4 nM,> 10000 nM
CCC(Nc1cc(COC)ncn1)c1ccc(Oc2ccc(F)cc2)cc1 (stereo not drawn),31 nM,> 10000 nM
CCc1ncnc(NC(CC)c2ccc([N+](=O)[O-])cc2)c1Cl (stereo not drawn),2660 nM,> 10000 nM
CCc1ncnc(N(C)C(C)c2ccc(OC(=O)N(C)C)cc2)c1Cl (stereo not drawn),> 10000 nM,> 10000 nM
CCc1ncnc(NC(CC)c2ccc(N(C)C)cc2)c1Cl (stereo not drawn),341 nM,> 10000 nM
CCc1ncnc(NC(C)c2ccc3ccccc3c2)c1Cl (stereo not drawn),139 nM,> 10000 nM
CCc1ncnc(NC(C)c2ccc(NC(=O)CCCC[C@@H]3SC[C@@H]4NC(=O)N[C@@H]43)cc2)c1Cl (stereo partly drawn),622 nM,> 10000 nM
CCc1ncnc(NC(C)c2ccc(OC(=O)N(C)CCOCCN(C)C(C)=O)cc2)c1Cl (stereo not drawn),4 nM,> 10000 nM
CCc1ncnc(NC(C)c2ccc(OC(=O)NCCOCCOCCOCCNC(C)=O)cc2)c1Cl (stereo not drawn),190 nM,> 10000 nM
CCc1ncnc(NC(C)c2ccc(OC(=O)N(C)CCCN(C)C(C)=O)cc2)c1Cl (stereo not drawn),327 nM,> 10000 nM
CCc1nc(C)nc(NC(CC)c2ccc(Oc3ccc(F)cc3)cc2)c1Br (stereo not drawn),18 nM,> 10000 nM

# Continued by falling EC50 [2], values first:
EC50 [2],Compound,CC50 at 48 h [1]
4890 nM,CCc1ncnc(NC(C)c2ccc(NC(=O)N(C)CCCN(C)C(C)=O)cc2)c1Cl (stereo not drawn),> 10000 nM
3020 nM,CCc1ncnc(NC(C)c2ccc(NC(=O)N(C)CCOCCN(C)C(C)=O)cc2)c1Cl (stereo not drawn),> 10000 nM
1190 nM,CCc1ncnc(NC(C)c2ccc(NC(C)=O)cc2)c1Cl (stereo not drawn),> 10000 nM
816 nM,CCc1ncnc(NC(C)c2sc3ccccc3c2C)c1Cl (stereo not drawn),> 10000 nM
778 nM,CCc1ncnc(NC(C)c2cc3c(cc2O)CCCC3)c1Cl (stereo not drawn),> 10000 nM
760 nM,CCCc1ncnc(NC(CC)c2ccc(Oc3ccc(F)cc3)cc2)c1Br (stereo not drawn),> 10000 nM
691 nM,CCc1ncnc(NC(C)c2cc3cccc(OC)c3o2)c1Cl (stereo not drawn),> 10000 nM
353 nM,CCc1ncnc(NC(C)c2ccc3c(c2)N=C(NCCO)CO3)c1Cl (stereo not drawn),> 10000 nM
331 nM,CCc1ncnc(NCc2ccc(C(C)(C)C)cc2)c1Cl,> 10000 nM
324 nM,CCC(Nc1cc(C)ncn1)c1ccc(Oc2ccc(F)cc2)cc1 (stereo not drawn),> 10000 nM
170 nM,CCc1ncnc(NC(C)c2ccc3c(c2)CCCC3)c1Cl (stereo not drawn),> 10000 nM
96 nM,CCCc1cc(NC(CC)c2ccc(Oc3ccc(F)cc3)cc2)ncn1 (stereo not drawn),> 10000 nM
95 nM,CCc1ncnc(NC(C)c2cccc3ccccc23)c1Cl (stereo not drawn),> 10000 nM
48 nM,CCc1ncnc(NC(CC)c2ccc(Oc3ncnc4ccccc34)cc2)c1Cl (stereo not drawn),> 10000 nM
42 nM,CCc1ncnc(NC(C)c2ccc3ccccc3n2)c1Cl (stereo not drawn),> 10000 nM
29 nM,CCc1ncnc(NC(C)c2ccc3c(c2)NCCO3)c1Cl (stereo not drawn),> 10000 nM
28 nM,CCc1ncnc(NC(CC)c2ccc(C(C)(C)C)cc2)c1Cl (stereo not drawn),> 10000 nM
17 nM,CCc1ncnc(NC(CC)c2ccc(-c3ccccc3)cc2)c1Cl (stereo not drawn),> 10000 nM
15 nM,CCC(Nc1nc(C)nc(Cl)c1N)c1ccc(Oc2ccc(F)cc2)cc1 (stereo not drawn),> 10000 nM
3 nM,CCc1ncnc(NC(CC)c2ccc(Oc3ccc(F)cc3)cc2)c1Br (stereo not drawn),> 10000 nM
0.5 nM,"O=C1Nc2ccc(Cl)cc2C(C#CC2CC2)(C(F)(F)F)O1 (single isomer, unassigned) [EFAVIRENZ]",10000 nM
